In brackets after ≈: the same amount, converted by molar mass.
Assays:
Format in all cases: functional
Streptococcus pneumoniae = assay: Antibacterial activity against penicillin-resistant Streptococcus pneumoniae after 18 hrs by NCCLS agar dilution method
Outline: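 Agar dilution was run on Mueller-Hinton agar supplemented with 5% sheep blood, with drug dilutions from 0.12 to 64 µg/ml. Test compounds were dissolved in 80% DMSO in water. Final inoculum was 10^7 CFU/ml, incubated at 35 °C for 18 h. MIC was the lowest concentration preventing visible growth.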

Escherichia coli = assay: Antibacterial activity against Escherichia coli ATCC 25922 after 18 hrs by NCCLS agar dilution method; settings: ATCC 25922, 18 h
Outline: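 Agar dilution per NCCLS on Mueller-Hinton agar, drug dilutions 0.12–64 µg/ml. Linezolid dissolved in 40% water in ethanol, vancomycin in water, test agents in 80% DMSO in water. Inoculum 10^7 CFU/ml (final), incubated 35 °C for 18 h. MIC is the lowest concentration preventing visible growth.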

Staphylococcus aureus [1] = assay: Antibacterial activity against methicillin-resistant Staphylococcus aureus after 18 hrs by NCCLS agar dilution method
Outline: (§1)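 Clinical isolates were tested by agar dilution on Mueller-Hinton agar with drug dilutions from 0.12 to 64 µg/ml. Test compounds were dissolved in 80% DMSO in water. Final inoculum was 10^7 CFU/ml, incubated at 35 °C for 18 h. MIC was the lowest concentration inhibiting visible growth.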

Staphylococcus aureus [2] = assay: Antibacterial activity against Staphylococcus aureus ATCC 25923 after 18 hrs by […] in presence of human plasma; settings: ATCC 25923, Plasma
Outline: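 To gauge plasma protein binding and/or plasma instability, MIC was determined in Mueller-Hinton broth containing 50% human plasma. Linezolid served as a reference agent. Ratio compares this MIC with the MIC obtained without plasma.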

Staphylococcus aureus [3] = assay: Antibacterial activity against methicillin-susceptible Staphylococcus aureus after 18 hrs by NCCLS agar dilution method; outline: as §1
Enterococcus [4] = assay: Antibacterial activity against vancomycin-susceptible Enterococcus after 18 hrs by NCCLS agar dilution method; outline: as §1
Haemophilus influenzae = assay: Antibacterial activity against Haemophilus influenzae ATCC 49247 after 18 hrs by NCCLS agar dilution method; settings: ATCC 49247, 18 h
Outline: (§2)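 NCCLS agar dilution on Mueller-Hinton agar with 5% sheep blood added to support growth. Drug dilutions 0.12–64 µg/ml. Test agents in 80% DMSO in water, linezolid in 40% water in ethanol. Final inoculum 10^7 CFU/ml, 18 h at 35 °C. MIC read as the lowest concentration with no visible growth.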

Staphylococcus [5] = assay: Antibacterial activity against methicillin-susceptible coagulase-negative Staphylococcus after 18 hrs by NCCLS agar dilution method; outline: as §1
Staphylococcus aureus [6] = assay: Antibacterial activity against Staphylococcus aureus ATCC 25923 after 18 hrs by NCCLS agar dilution method; settings: ATCC 25923, 18 h
Outline: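 Plain Mueller-Hinton agar, agar dilution per NCCLS, concentrations 0.12–64 µg/ml. Test agents in 80% DMSO in water, linezolid in 40% water in ethanol, vancomycin in water. Final inoculum 10^7 CFU/ml, 35 °C for 18 h. MIC = lowest concentration inhibiting visible growth.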

Enterococcus [7] = assay: Antibacterial activity against vancomycin-resistant Enterococcus after 18 hrs by NCCLS agar dilution method; outline: as §1
Staphylococcus [8] = assay: Antibacterial activity against methicillin-resistant coagulase-negative Staphylococcus after 18 hrs by NCCLS agar dilution method; outline: as §1
Moraxella catarrhalis [9] = assay: Antibacterial activity against Moraxella catarrhalis ATCC 8176 after 18 hrs by NCCLS agar dilution method; settings: ATCC 8176, 18 h; outline: as §2
Moraxella catarrhalis [10] = assay: Antibacterial activity against Moraxella catarrhalis clinical isolate 36 after 18 hrs by NCCLS agar dilution method; settings: clinical isolate 36, 18 h; outline: as §2
Moraxella catarrhalis [11] = assay: Antibacterial activity against Moraxella catarrhalis clinical isolate 1 after 18 hrs by NCCLS agar dilution method; settings: clinical isolate 1, 18 h; outline: as §2
Moraxella catarrhalis [12] = assay: Antibacterial activity against Moraxella catarrhalis clinical isolate 112 after 18 hrs by NCCLS agar dilution method; settings: clinical isolate 112, 18 h; outline: as §2
Moraxella catarrhalis [13] = assay: Antibacterial activity against Moraxella catarrhalis clinical isolate 2824 after 18 hrs by NCCLS agar dilution method; settings: clinical isolate 2824, 18 h; outline: as §2
Moraxella catarrhalis [14] = assay: Antibacterial activity against Moraxella catarrhalis clinical isolate 3447 after 18 hrs by NCCLS agar dilution method; settings: clinical isolate 3447, 18 h; outline: as §2
Moraxella catarrhalis [15] = assay: Antibacterial activity against Moraxella catarrhalis clinical isolate 125 after 18 hrs by NCCLS agar dilution method; settings: clinical isolate 125, 18 h; outline: as §2
Moraxella catarrhalis [16] = assay: Antibacterial activity against Moraxella catarrhalis clinical isolate 138 after 18 hrs by NCCLS agar dilution method; settings: clinical isolate 138, 18 h; outline: as §2
Moraxella catarrhalis [17] = assay: Antibacterial activity against Moraxella catarrhalis clinical isolate 255 after 18 hrs by NCCLS agar dilution method; settings: clinical isolate 255, 18 h; outline: as §2

| Compound | MIC (Streptococcus pneumoniae) [µg/mL] | MIC (Escherichia coli) [µg/mL] | MIC (Staphylococcus aureus [1]) [µg/mL] | MIC (Staphylococcus aureus [2]) [µg/mL] | MIC (Staphylococcus aureus [3]) [µg/mL] | MIC (Enterococcus [4]) [µg/mL] | MIC (Haemophilus influenzae) [µg/mL] | MIC (Staphylococcus [5]) [µg/mL] | MIC (Staphylococcus aureus [6]) [µg/mL] | MIC (Enterococcus [7]) [µg/mL] | MIC (Staphylococcus [8]) [µg/mL] | MIC (Moraxella catarrhalis [9]) [µg/mL] | MIC (Moraxella catarrhalis [10]) [µg/mL] | MIC (Moraxella catarrhalis [11]) [µg/mL] | MIC (Moraxella catarrhalis [12]) [µg/mL] | MIC (Moraxella catarrhalis [13]) [µg/mL] | MIC (Moraxella catarrhalis [14]) [µg/mL] | MIC (Moraxella catarrhalis [15]) [µg/mL] | MIC (Moraxella catarrhalis [16]) [µg/mL] | MIC (Moraxella catarrhalis [17]) [µg/mL] |
| --- | --- | --- | --- | --- | --- | --- | --- | --- | --- | --- | --- | --- | --- | --- | --- | --- | --- | --- | --- | --- |
| O=C(NCC(=O)N1CCN(c2ccc(N3C[C@H](Cn4ccnn4)OC3=O)cc2F)CC1)C1CCCO1 (some centres undefined) | 1 (≈ 1.99 µM) | > 64 | 4 (≈ 7.98 µM) | 16 | 4 (≈ 7.98 µM) | 4 (≈ 7.98 µM) | 32 (≈ 63.8 µM) | 4 (≈ 7.98 µM) | 8 (≈ 16 µM) | 8 (≈ 16 µM) | 4 (≈ 7.98 µM) | 16 (≈ 31.9 µM) |  |  |  |  |  |  |  |  |
| Cc1cn(C[C@H]2CN(c3ccc(N4CCN(C(=O)CNC(=O)C5CCCO5)CC4)c(F)c3)C(=O)O2)nn1 (some centres undefined) | 0.5 (≈ 0.97 µM) | > 64 | 16 (≈ 31 µM) | 32 | 16 (≈ 31 µM) | 16 (≈ 31 µM) | 32 (≈ 62.1 µM) | 16 (≈ 31 µM) | 32 (≈ 62.1 µM) | 16 (≈ 31 µM) | 16 (≈ 31 µM) | 32 (≈ 62.1 µM) |  |  |  |  |  |  |  |  |
| O=C(NCC(=O)N1CCN(c2ccc(N3C[C@H](Cn4ccnn4)OC3=O)cc2F)CC1)c1ccccc1 | 1 (≈ 1.97 µM) | > 64 | 0.5 (≈ 0.985 µM) | > 64 | 0.5 (≈ 0.985 µM) | 1 (≈ 1.97 µM) | 32 (≈ 63.1 µM) | 0.5 (≈ 0.985 µM) | 1 (≈ 1.97 µM) | 0.5 (≈ 0.985 µM) | 0.5 (≈ 0.985 µM) | 32 (≈ 63.1 µM) |  |  |  |  |  |  |  |  |
| Cc1cn(C[C@H]2CN(c3ccc(N4CCN(C(=O)CNC(=O)c5cccs5)CC4)c(F)c3)C(=O)O2)nn1 | 0.5 (≈ 0.948 µM) | > 64 | 1 (≈ 1.9 µM) | 8 | 1 (≈ 1.9 µM) | 1 (≈ 1.9 µM) | 16 (≈ 30.3 µM) | 1 (≈ 1.9 µM) | 2 (≈ 3.79 µM) | 1 (≈ 1.9 µM) | 1 (≈ 1.9 µM) | 8 (≈ 15.2 µM) | 8 (≈ 15.2 µM) | ≥ 8 | 8 (≈ 15.2 µM) | 8 (≈ 15.2 µM) | ≥ 8 | 8 (≈ 15.2 µM) | 8 (≈ 15.2 µM) | 8 (≈ 15.2 µM) |
| O=C(NCC(=O)N1CCN(c2ccc(N3C[C@H](Cn4ccnn4)OC3=O)cc2F)CC1)c1ccco1 | 0.25 (≈ 0.503 µM) | > 64 | 1 (≈ 2.01 µM) | 2 | 1 (≈ 2.01 µM) | 1 (≈ 2.01 µM) | 16 (≈ 32.2 µM) | 1 (≈ 2.01 µM) | 2 (≈ 4.02 µM) | 1 (≈ 2.01 µM) | 1 (≈ 2.01 µM) | 16 (≈ 32.2 µM) |  |  |  |  |  |  |  |  |
| Cc1cn(C[C@H]2CN(c3ccc(N4CCN(C(=O)CNC(=O)c5ccco5)CC4)c(F)c3)C(=O)O2)nn1 | 0.5 (≈ 0.977 µM) | > 64 | 2 (≈ 3.91 µM) | 4 | 2 (≈ 3.91 µM) | 2 (≈ 3.91 µM) | 4 (≈ 7.82 µM) | 2 (≈ 3.91 µM) | 2 (≈ 3.91 µM) | 2 (≈ 3.91 µM) | 2 (≈ 3.91 µM) | 8 (≈ 15.6 µM) | > 8 | > 8 | > 8 | > 8 | > 8 | > 8 | > 8 | > 8 |
| O=C(CNS(=O)(=O)c1cccs1)N1CCN(c2ccc(N3C[C@H](Cn4ccnn4)OC3=O)cc2F)CC1 | 1 (≈ 1.82 µM) | > 64 | 2 (≈ 3.64 µM) | 32 | 2 (≈ 3.64 µM) | 2 (≈ 3.64 µM) | ≥ 64 | 2 (≈ 3.64 µM) | 4 (≈ 7.28 µM) | 2 (≈ 3.64 µM) | 2 (≈ 3.64 µM) | 32 (≈ 58.2 µM) |  |  |  |  |  |  |  |  |
| Cc1cn(C[C@H]2CN(c3ccc(N4CCN(C(=O)CNS(=O)(=O)c5cccs5)CC4)c(F)c3)C(=O)O2)nn1 | 2 (≈ 3.55 µM) | > 64 | 8 (≈ 14.2 µM) | 32 | 8 (≈ 14.2 µM) | 8 (≈ 14.2 µM) | 64 (≈ 114 µM) | 8 (≈ 14.2 µM) | 16 (≈ 28.4 µM) | 8 (≈ 14.2 µM) | 8 (≈ 14.2 µM) | 32 (≈ 56.8 µM) |  |  |  |  |  |  |  |  |
| CC(=O)NC[C@H]1CN(c2ccc(N3CCOCC3)c(F)c2)C(=O)O1 [LINEZOLID] |  | > 64 | 0.5 (≈ 1.48 µM) |  | 0.5 (≈ 1.48 µM) | 0.5 (≈ 1.48 µM) | 8 (≈ 23.7 µM) | 0.5 (≈ 1.48 µM) |  | 0.5 (≈ 1.48 µM) | 0.5 (≈ 1.48 µM) | 8 (≈ 23.7 µM) | 8 (≈ 23.7 µM) | 8 (≈ 23.7 µM) | 8 (≈ 23.7 µM) | 8 (≈ 23.7 µM) | 8 (≈ 23.7 µM) | 8 (≈ 23.7 µM) | 8 (≈ 23.7 µM) | 8 (≈ 23.7 µM) |
